Columns and labels:
Mus musculus [1] = experiment: Antiinflammatory activity in DNFB-induced ICR mouse model of auricle edema assessed as inhibition of ear swelling at 0.5 mg/kg, ig administered once daily for 6 days followed by 1% DNFB solution applied on right ear measured after 24 hrs relative to untreated control; format: functional; settings: po
How it was run: (§1)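 Male ICR mice, 18-22 g, randomized by weight, 6 per group. Dosed by intragastric route once daily for 6 days; saline given to normal and model groups. Right ear coated with 10 uL 1% DNFB (DNFB in acetone/olive oil); left ear received acetone/olive oil only. Mice killed 24 h later and both ears weighed. Swelling = right minus left ear weight; inhibition calculated versus model control.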

[2] = Inhibition of soyabean 15-LOX preincubated for 5 mins followed by susbtrate addition measured after 10 mins by colorimetric method; set-up: species or system Glycine max
How it was run: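 Soybean lipoxygenase assessed with a commercial lipoxygenase assay kit, following the kit instructions. IC50 values determined.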

Mus musculus [3] = experiment: Antiinflammatory activity in DNFB-induced ICR mouse model of auricle edema assessed as inhibition of ear swelling at 5 mg/kg, ig administered once daily for 6 days followed by 1% DNFB solution applied on right ear measured after 24 hrs relative to untreated control; format: functional; settings: po; how it was run: as §1
[4] = biological target: T1, Prostaglandin G/H synthase 1 (Ovis aries, UniProt P05979); experiment: Inhibition of ovine COX-1 using arachidonic acid as substrate incubated for 5 mins by fluorescence-based assay
T1 sequence (P05979 whole entry): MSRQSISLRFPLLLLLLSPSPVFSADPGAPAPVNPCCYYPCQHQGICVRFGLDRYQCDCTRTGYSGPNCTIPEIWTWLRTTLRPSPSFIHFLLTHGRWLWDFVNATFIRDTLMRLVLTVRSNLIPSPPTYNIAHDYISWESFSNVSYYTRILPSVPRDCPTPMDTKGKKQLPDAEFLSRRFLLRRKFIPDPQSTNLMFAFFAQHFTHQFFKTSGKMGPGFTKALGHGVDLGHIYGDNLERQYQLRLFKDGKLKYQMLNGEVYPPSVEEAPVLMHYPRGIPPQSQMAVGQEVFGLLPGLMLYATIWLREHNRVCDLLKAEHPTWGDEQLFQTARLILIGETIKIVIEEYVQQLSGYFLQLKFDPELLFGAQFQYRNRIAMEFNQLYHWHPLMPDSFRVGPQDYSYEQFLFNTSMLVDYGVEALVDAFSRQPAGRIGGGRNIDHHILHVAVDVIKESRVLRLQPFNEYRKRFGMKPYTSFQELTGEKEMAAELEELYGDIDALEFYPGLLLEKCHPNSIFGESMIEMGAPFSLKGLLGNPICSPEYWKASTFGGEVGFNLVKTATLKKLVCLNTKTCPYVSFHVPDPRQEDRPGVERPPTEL
How it was run: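 COX-1 fluorometric inhibitor-screening kit. Assay buffer, COX-1 cofactor and arachidonic acid were combined with test compound and incubated 5 min at 37 °C. Inhibition derived from RFU relative to 100%-activity and blank controls. Run in triplicate; IC50 taken from concentration curves.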

RAW264.7 = experiment: Cytotoxicity against mouse RAW264.7 cells assessed as cell viability up to 50 uM after 24 hrs by MTT assay; format: cell-based; settings: raw264.7, 24 h
How it was run: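 RAW264.7 cells (ATCC), about 1.0×10^5 cells/ml, were held 2 h in serum-free medium at 37°C, 5% CO2. The supernatant was replaced with RPMI 1640 containing compound at 0, 5, 10, 20, 30, 40 or 50 μM for 24 h. MTT (5 mg/mL stock) was added for the final 4 h. Formazan was dissolved in DMSO and OD570 read. Survival was compared with blank.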

Compound	inhibition in vivo at 5 mg/kg (Mus musculus [3])	other results
C[C@@H]1C[C@H]2[C@@H]3CCC4=CC(=O)C=C[C@]4(C)[C@@]3(F)[C@@H](O)C[C@]2(C)[C@@]1(O)C(=O)CO [DEXAMETHASONE]		inhibition in vivo at 0.5 mg/kg (Mus musculus [1]): 46.8 to 63.8%
CC(c1cc2ccccc2s1)N(O)C(N)=O (configuration not stated) [ZILEUTON]		IC50 [2]: 38.9 nM
Cc1cncc(CN2CCN(C(=O)c3cc4cc(Cl)ccc4n3Cc3ccc(Cl)cc3)CC2)c1	29.8%	
CN1CCN(C(=O)c2cc3cc(Cl)ccc3n2Cc2ccc(F)cc2)CC1	36.7%	
O=C(c1cc2cc(Cl)ccc2n1Cc1ccc(Cl)cc1)N1CCN(Cc2ccc3c(c2)OCO3)CC1	32.9%	
N#Cc1ccc(CN2CCN(C(=O)c3cc4cc(Cl)ccc4n3Cc3ccc(F)cc3)CC2)cc1	35.4%	
O=C(c1cc2cc(Cl)ccc2n1Cc1ccc(F)cc1)N1CCN(Cc2ccc3c(c2)OCO3)CC1	34.2%	
O=C(c1cc2cc(Cl)ccc2n1Cc1ccc(F)cc1)N1CCN(Cc2ccccc2)CC1	24%	
O=C(c1cc2cc(Cl)ccc2n1Cc1ccc(Cl)cc1)N1CCN(Cc2ccc(F)cc2)CC1	29.1%	
Cc1ccc(CN2CCN(C(=O)c3cc4cc(Cl)ccc4n3Cc3ccc(F)cc3)CC2)cc1	32.9%	
COc1ccc2[nH]cc(CCNC(=O)c3cc4cc(Cl)ccc4n3Cc3ccc(F)cc3)c2c1	50%	IC50 [4]: 407 nM; Activity (RAW264.7): Non-Toxic; IC50 [2]: 66.1 nM
Cc1cncc(CN2CCN(C(=O)c3cc4cc(Cl)ccc4n3Cc3ccc(F)cc3)CC2)c1	25.4%	
Cc1nc(C)c(CNC2CCN(C(=O)c3cc4cc(Cl)ccc4n3Cc3ccc(F)cc3)C2)nc1C (configuration not stated)	49.4%	
Cc1nc(C)c(CN2CCN(C(=O)c3cc4cc(Cl)ccc4n3Cc3ccc(Cl)cc3)CC2)nc1C	64.9%	IC50 [4]: 312 nM; IC50 [2]: 339 nM
COc1ccc2[nH]cc(CCNC(=O)c3cc4cc(Cl)ccc4n3Cc3ccc(Cl)cc3)c2c1	44.3%	
O=C(c1cc2cc(Cl)ccc2n1Cc1ccc(Cl)cc1)N1CCN(Cc2ccc(Cl)cc2)CC1	40.5%	IC50 [4]: 361 nM; IC50 [2]: 210 nM
COc1ccc(CN2CCN(C(=O)c3cc4cc(Cl)ccc4n3Cc3ccc(F)cc3)CC2)cc1	43.1%	IC50 [4]: 195 nM; Activity (RAW264.7): Non-Toxic; IC50 [2]: 83.5 nM
Cc1nc(C)c(CNC2CCN(C(=O)c3cc4cc(Cl)ccc4n3Cc3ccc(Cl)cc3)C2)nc1C (configuration not stated)	42.5%	
O=C(c1cc2cc(Cl)ccc2n1Cc1ccc(F)cc1)N1CCN(Cc2ccc(C(F)(F)F)cc2)CC1	27.8%	
O=C(c1cc2cc(Cl)ccc2n1Cc1ccc(Cl)cc1)N1CCN(Cc2ccc(C(F)(F)F)cc2)CC1	30.4%	
Cc1nc(C)c(CN2CCN(C(=O)c3cc4cc(Cl)ccc4n3Cc3ccc(F)cc3)CC2)nc1C	48.3%	
Cc1ccc(CN2CCN(C(=O)c3cc4cc(Cl)ccc4n3Cc3ccc(Cl)cc3)CC2)cc1	39.2%	
